From ChEMBL document CHEMBL4011598, “Sulfonamides as Selective NaV1.7 Inhibitors: Optimizing Potency and Pharmacokinetics While Mitigating Metabolic Liabilities” (J Med Chem, 2017)
Values after ≈ are worked out from the molar mass of the structure shown. Active and inactive are the calls of the source. No cut-off for these calls is given here.

Legend:
[1] = Unbound fraction in rat plasma at 5 uM by LC-MS/MS method; assay type: ADME, cell-free
[2] = target: Cytochrome P450 3A4 (Homo sapiens, UniProt P08684); experiment: Inhibition of CYP3A4 (unknown origin); assay type: ADME
Cytochrome P450 3A4, sequence (P08684 whole entry): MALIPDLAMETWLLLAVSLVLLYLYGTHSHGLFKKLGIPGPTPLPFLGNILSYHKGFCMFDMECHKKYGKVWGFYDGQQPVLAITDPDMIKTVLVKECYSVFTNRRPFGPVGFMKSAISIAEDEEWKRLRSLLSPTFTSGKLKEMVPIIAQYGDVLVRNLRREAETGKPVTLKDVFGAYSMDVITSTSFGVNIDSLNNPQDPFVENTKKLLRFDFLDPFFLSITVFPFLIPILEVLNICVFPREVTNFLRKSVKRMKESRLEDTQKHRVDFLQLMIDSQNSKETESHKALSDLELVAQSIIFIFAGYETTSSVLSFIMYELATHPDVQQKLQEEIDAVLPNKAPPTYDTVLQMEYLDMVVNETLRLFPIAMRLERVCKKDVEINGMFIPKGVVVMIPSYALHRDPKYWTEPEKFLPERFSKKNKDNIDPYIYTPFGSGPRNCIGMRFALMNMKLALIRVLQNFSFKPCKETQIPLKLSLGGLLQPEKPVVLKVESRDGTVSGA

[3] = Oral bioavailability in rat at 10 mg/kg; assay type: ADME, organism-based; conditions: in vivo
[4] = target: T1, Sodium channel protein type 9 subunit alpha (Homo sapiens, UniProt Q15858); experiment: Inhibition of human Nav1.7 expressed in HEK293 cells incubated for 3 to 5 mins at -125 mV holding potential by electrophysiology assay; assay type: cell-based
T1 sequence (Q15858 whole entry): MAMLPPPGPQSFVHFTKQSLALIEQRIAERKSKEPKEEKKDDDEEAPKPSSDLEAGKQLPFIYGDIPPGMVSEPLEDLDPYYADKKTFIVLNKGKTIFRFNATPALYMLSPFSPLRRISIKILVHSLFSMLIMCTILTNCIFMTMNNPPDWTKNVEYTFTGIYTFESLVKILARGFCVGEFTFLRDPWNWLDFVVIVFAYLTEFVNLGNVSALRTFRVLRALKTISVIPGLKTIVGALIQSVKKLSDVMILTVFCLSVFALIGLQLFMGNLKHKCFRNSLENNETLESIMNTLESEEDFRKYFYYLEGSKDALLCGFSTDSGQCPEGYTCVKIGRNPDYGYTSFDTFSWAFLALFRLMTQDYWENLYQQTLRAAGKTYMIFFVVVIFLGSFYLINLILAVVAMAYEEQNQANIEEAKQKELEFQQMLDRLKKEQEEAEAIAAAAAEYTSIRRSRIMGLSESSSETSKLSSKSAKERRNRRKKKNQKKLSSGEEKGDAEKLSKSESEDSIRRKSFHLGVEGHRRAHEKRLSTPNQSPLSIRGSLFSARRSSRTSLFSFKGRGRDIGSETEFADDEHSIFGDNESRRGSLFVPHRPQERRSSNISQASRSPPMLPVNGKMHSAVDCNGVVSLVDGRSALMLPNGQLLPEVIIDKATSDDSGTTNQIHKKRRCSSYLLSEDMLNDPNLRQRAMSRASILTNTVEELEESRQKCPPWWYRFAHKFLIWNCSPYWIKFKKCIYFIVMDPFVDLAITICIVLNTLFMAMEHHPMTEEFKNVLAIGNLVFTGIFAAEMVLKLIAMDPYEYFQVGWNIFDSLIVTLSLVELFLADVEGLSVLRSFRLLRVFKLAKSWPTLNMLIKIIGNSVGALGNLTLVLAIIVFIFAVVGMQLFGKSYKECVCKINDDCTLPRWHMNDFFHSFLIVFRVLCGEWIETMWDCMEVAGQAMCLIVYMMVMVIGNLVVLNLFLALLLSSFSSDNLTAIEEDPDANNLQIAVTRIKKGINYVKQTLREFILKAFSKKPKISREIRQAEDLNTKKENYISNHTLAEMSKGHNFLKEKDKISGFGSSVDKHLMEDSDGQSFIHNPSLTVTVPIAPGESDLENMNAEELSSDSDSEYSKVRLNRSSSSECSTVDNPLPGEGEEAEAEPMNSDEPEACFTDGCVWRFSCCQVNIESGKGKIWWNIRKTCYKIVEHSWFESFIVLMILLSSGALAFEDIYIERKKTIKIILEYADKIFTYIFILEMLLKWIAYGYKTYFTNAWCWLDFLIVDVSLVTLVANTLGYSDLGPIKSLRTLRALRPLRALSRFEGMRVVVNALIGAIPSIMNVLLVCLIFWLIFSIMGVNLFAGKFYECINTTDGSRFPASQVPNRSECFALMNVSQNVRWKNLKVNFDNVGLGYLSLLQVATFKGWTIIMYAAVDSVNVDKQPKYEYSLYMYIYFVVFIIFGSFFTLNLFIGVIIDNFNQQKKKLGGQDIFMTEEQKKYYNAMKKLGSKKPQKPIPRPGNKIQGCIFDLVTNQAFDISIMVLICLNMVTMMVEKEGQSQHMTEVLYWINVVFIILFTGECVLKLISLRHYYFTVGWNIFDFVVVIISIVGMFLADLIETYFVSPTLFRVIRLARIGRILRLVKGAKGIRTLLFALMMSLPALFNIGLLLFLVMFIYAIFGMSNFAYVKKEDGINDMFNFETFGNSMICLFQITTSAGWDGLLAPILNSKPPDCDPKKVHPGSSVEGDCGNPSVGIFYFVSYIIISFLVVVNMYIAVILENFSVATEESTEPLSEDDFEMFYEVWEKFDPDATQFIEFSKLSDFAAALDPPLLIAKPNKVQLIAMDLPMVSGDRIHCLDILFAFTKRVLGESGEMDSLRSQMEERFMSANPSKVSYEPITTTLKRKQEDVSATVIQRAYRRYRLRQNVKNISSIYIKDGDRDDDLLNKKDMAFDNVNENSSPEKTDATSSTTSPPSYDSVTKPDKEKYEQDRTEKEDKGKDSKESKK

[5] = tested on: Rattus norvegicus; experiment: Unbound clearance in rat at 0.5 mg/kg, iv; assay type: ADME, organism-based; conditions: in vivo
How it was run: (§1)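 Male rats given a single 0.5 mg/kg iv dose in DMSO. Unbound clearance (CLu) is total clearance divided by fu, the unbound fraction in plasma.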

[6] = tested on: Plasma; experiment: Total plasma concentration in C57Bl/6 mouse at 300 mg/kg, po; assay type: ADME, organism-based; conditions: in vivo
[7] = Oral bioavailability in dog at 2 mg/kg; assay type: ADME, organism-based, Canis lupus familiaris; conditions: in vivo
[8] = target: T2, Cytochrome P450 1A2 (Homo sapiens, UniProt P05177); experiment: Inhibition of CYP1A2 (unknown origin); assay type: ADME
T2 sequence (P05177 whole entry): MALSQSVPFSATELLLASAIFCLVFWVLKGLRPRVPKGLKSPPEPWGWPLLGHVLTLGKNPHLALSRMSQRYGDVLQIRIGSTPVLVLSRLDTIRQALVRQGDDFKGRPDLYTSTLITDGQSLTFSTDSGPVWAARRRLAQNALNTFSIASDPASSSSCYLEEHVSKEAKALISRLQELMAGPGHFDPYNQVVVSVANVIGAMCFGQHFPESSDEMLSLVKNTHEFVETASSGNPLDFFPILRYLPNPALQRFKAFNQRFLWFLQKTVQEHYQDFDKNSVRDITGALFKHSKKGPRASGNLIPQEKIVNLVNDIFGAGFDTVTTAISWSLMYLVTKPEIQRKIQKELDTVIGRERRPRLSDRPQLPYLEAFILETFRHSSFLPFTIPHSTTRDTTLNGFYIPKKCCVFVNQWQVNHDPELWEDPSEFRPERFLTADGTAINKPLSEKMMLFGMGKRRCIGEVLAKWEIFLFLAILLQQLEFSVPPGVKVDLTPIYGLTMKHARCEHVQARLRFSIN

[9] = Tmax in dog at 2 mg/kg, po; assay type: ADME, organism-based, Canis lupus familiaris; conditions: in vivo
[10] = Half life in dog at 0.25 mg/kg, iv; assay type: ADME, organism-based, Canis lupus familiaris; conditions: in vivo
How it was run: (§2)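 Male dogs received a single 0.25 mg/kg iv dose in DMSO. Unbound clearance (CLu) is total clearance divided by fu, the unbound fraction in plasma.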

[11] = target: Sodium channel protein type 3 subunit alpha (Homo sapiens, UniProt Q9NY46); experiment: Inhibition of human Nav1.3 expressed in CHO cells assessed as reduction in peak inward current by ionworks quattro electrophysiology assay; assay type: cell-based
[12] = tested on: Plasma; experiment: Total plasma concentration in C57Bl/6 mouse at 30 mg/kg, po; assay type: ADME, organism-based; conditions: in vivo
[13] = target: Voltage-gated inwardly rectifying potassium channel KCNH2 (Homo sapiens, UniProt Q12809); experiment: Inhibition of human hERG by patch clamp method
[14] = tested on: Plasma; experiment: Unbound plasma concentration in C57Bl/6 mouse at 100 mg/kg, po; assay type: ADME, organism-based; conditions: in vivo
[15] = tested on: Plasma; experiment: Unbound plasma concentration in C57Bl/6 mouse at 30 mg/kg, po; assay type: ADME, organism-based; conditions: in vivo
[16] = target: T3, PXR (NR1I2) (Homo sapiens, UniProt O75469); experiment: Activation of human PXR at 10 uM in presence of rifampicin; assay type: ADME; conditions: read-out: Activity
T3 sequence (O75469 whole entry): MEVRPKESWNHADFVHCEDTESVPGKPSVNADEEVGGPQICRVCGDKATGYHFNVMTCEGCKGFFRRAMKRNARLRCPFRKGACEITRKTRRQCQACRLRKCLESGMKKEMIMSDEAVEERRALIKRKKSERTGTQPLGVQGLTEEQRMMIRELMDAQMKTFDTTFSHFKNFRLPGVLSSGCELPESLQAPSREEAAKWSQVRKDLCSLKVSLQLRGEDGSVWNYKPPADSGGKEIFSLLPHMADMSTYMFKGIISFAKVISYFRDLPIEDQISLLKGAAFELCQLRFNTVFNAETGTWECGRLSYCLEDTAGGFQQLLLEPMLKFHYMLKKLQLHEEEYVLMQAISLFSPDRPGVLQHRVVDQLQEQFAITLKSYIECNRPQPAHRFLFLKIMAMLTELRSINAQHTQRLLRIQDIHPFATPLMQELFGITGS

[17] = Volume of distribution at steady state in dog at 0.25 mg/kg, iv; assay type: ADME, organism-based, Canis lupus familiaris; conditions: in vivo, read-out: Vdss; how it was run: as §2
[18] = Intrinsic clearance in rat liver microsomes at 1 uM after 1 to 40 mins in presence of NADPH by LC-MS/MS analysis; assay type: ADME, microsome; conditions: read-out: CLH
[19] = target: Sodium channel protein type 4 subunit alpha (Homo sapiens, UniProt P35499); experiment: Inhibition of human Nav1.4 expressed in HEK293 cells assessed as reduction in peak inward current by ionworks quattro electrophysiology assay; assay type: cell-based
[20] = Aqueous solubility of the compound in PBS after 48 hrs by shake flask method; assay type: physicochemical
[21] = tested on: Plasma; experiment: Total plasma concentration in C57Bl/6 mouse at 100 mg/kg, po; assay type: ADME, organism-based; conditions: in vivo
[22] = target: T1, Sodium channel protein type 9 subunit alpha; experiment: Inhibition of human Nav1.7 expressed in HEK293 cells assessed as reduction in peak inward current by ionworks quattro electrophysiology assay; assay type: cell-based
[23] = Intrinsic clearance in human liver microsomes at 1 uM after 1 to 40 mins in presence of NADPH by LC-MS/MS analysis; assay type: ADME, microsome; conditions: read-out: CLH
[24] = target: Cytochrome P450 2D6 (Homo sapiens, UniProt P10635); experiment: Inhibition of CYP2D6 (unknown origin); assay type: ADME
Cytochrome P450 2D6, sequence (P10635 whole entry): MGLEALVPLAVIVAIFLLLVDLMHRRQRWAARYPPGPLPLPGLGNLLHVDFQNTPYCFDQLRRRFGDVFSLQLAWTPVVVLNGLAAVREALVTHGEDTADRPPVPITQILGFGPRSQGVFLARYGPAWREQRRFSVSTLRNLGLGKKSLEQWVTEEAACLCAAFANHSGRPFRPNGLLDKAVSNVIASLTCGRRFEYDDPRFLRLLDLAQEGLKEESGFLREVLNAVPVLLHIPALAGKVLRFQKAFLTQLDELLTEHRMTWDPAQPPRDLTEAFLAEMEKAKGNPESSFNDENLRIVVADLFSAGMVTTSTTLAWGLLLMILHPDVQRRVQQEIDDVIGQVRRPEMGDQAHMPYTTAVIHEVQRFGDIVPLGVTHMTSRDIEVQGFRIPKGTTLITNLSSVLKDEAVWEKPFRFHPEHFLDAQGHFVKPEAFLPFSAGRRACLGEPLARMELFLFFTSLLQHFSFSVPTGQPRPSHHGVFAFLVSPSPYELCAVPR

[25] = target: Sodium channel protein type 1 subunit alpha (Homo sapiens, UniProt P35498); experiment: Inhibition of human Nav1.1 expressed in HEK293 cells assessed as reduction in peak inward current by ionworks quattro electrophysiology assay; assay type: cell-based
[26] = tested on: Mus musculus; experiment: Antipruriceptive activity in C57Bl/6 mouse assessed as reduction in number of histamine-induced scratching bouts at 30 to 300 mg/kg, po administered 4 hrs prior to histamine challenge measured over 15 mins; assay type: functional, organism-based
[27] = tested on: Plasma; experiment: Unbound plasma concentration in C57Bl/6 mouse at 300 mg/kg, po; assay type: ADME, organism-based; conditions: in vivo
[28] = AUC in rat at 10 mg/kg, po; assay type: ADME, organism-based; conditions: in vivo
[29] = Unbound fraction in dog plasma at 5 uM by LC-MS/MS method; assay type: ADME, cell-free, Canis lupus familiaris
[30] = AUC in dog at 2 mg/kg, po; assay type: ADME, organism-based, Canis lupus familiaris; conditions: in vivo
[31] = target: Sodium channel protein type 5 subunit alpha (Homo sapiens, UniProt Q14524); experiment: Inhibition of human Nav1.5 expressed in HEK293 cells assessed as reduction in peak inward current by ionworks quattro electrophysiology assay; assay type: cell-based
Sodium channel protein type 5 subunit alpha, sequence (Q14524 whole entry): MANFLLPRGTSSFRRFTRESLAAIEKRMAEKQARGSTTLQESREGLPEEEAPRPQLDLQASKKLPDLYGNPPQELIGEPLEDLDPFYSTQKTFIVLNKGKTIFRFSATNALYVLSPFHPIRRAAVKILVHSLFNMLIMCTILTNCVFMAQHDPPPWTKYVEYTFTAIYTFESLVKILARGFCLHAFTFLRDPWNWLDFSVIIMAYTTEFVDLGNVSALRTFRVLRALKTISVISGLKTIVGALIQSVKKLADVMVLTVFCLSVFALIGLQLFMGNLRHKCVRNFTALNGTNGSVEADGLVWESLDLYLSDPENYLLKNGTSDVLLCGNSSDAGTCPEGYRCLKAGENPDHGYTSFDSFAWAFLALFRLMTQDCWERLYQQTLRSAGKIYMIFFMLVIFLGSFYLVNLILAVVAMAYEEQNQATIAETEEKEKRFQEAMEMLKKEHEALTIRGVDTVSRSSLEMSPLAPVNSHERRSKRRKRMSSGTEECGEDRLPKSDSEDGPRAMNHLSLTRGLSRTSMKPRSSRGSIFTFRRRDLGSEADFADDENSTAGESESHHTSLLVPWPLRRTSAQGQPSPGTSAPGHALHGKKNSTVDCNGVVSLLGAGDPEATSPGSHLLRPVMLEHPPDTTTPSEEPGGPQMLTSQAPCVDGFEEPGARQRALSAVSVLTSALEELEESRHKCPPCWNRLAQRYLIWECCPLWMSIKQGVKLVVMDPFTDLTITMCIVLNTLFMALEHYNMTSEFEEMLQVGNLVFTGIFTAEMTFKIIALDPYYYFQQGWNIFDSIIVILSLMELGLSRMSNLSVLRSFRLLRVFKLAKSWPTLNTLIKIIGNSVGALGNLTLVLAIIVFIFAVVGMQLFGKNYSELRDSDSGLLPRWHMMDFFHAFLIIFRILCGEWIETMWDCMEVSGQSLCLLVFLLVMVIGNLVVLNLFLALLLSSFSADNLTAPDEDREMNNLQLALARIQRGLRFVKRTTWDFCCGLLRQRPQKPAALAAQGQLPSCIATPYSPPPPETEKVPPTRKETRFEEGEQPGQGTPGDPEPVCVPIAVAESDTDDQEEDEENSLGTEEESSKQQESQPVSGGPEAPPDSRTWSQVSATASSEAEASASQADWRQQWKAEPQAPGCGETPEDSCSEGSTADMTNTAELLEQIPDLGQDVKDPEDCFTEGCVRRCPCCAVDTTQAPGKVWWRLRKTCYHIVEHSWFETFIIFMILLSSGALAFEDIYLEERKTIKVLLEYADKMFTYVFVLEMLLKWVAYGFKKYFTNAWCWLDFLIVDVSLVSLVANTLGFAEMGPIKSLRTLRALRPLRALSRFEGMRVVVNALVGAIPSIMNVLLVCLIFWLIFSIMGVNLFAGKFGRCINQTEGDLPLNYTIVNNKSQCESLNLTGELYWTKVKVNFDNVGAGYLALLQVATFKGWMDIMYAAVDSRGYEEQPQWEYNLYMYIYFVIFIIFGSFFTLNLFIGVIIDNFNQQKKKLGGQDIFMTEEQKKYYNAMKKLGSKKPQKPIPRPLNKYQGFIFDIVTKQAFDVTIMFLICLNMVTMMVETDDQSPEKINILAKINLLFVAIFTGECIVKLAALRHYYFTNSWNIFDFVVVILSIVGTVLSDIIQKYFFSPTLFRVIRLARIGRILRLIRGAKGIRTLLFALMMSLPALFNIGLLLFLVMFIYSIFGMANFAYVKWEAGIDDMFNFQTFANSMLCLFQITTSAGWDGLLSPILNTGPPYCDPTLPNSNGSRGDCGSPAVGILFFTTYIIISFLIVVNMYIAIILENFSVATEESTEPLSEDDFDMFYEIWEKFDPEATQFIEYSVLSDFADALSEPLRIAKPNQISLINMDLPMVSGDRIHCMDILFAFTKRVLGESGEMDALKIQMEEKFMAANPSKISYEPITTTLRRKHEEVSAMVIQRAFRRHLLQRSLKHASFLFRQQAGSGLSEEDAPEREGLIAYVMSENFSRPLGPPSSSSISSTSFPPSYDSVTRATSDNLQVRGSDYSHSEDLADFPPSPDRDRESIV

[32] = Unbound fraction in mouse plasma at 5 uM by LC-MS/MS method; assay type: ADME, cell-free
[33] = Total clearance in rat at 0.5 mg/kg, iv; assay type: ADME, organism-based; conditions: in vivo; how it was run: as §1
[34] = tested on: Mus musculus; experiment: Toxicity in naive C57Bl/6 mouse assessed as effect on basic locomotor movement at 30 to 300 mg/kg, po measured after 4 hrs for 60 mins by open field test; assay type: organism-based; conditions: in vivo

fraction unbound at 5 µM [1]: 0.0087
IC50 [2]: > 15 µM
bioavailability [3]: 54%
IC50 [4]: 0.036 µM
CL free [5]: 26 L/h/kg
concentration [6]: 137 µM
bioavailability [7]: 63%
IC50 [8]: > 15 µM
Tmax [9]: 2 h
half-life [10]: 20 h
IC50 [11]: 6.9 µM
concentration [12]: 21.2 µM
Cp(f) [14]: 1.23 µM
Cp(f) [15]: 0.246 µM
activity at 10 µM [16]: 1%
Vd [17]: 0.56 L/kg
microsomal CLint at 1 µM [18]: < 14 µL/min/mg
IC50 [19]: 12 µM
solubility thermodynamic at 48 h [20]: 432 µM (≈ 235 µg/mL)
concentration [21]: 106 µM
IC50 [22]: 0.017 µM
microsomal CLint at 1 µM [23]: < 14 µL/min/mg
IC50 [24]: > 15 µM
IC50 [25]: 17 µM
Cp(f) [27]: 1.59 µM
AUC [28]: 44.2 µM·h
fraction unbound at 5 µM [29]: 0.0066
AUC [30]: 101 µM·h
fraction unbound at 5 µM [32]: 0.0116
clearance [33]: 0.23 L/h/kg
Structure (SMILES): COc1cc(-c2cccc(C(F)(F)F)c2)c(F)cc1-c1nccc2cc(S(=O)(=O)Nc3ccon3)ccc12
IC50 [13]: > 10 µM
Activity [26]: Active
IC50 [31]: 12 µM
Activity [34]: Non-Toxic
